Assay results taken from ChEMBL document CHEMBL5036319, “Discovery of Novel Benzothiazepinones as Irreversible Covalent Glycogen Synthase Kinase 3β Inhibitors for the Treatment of Acute Promyelocytic Leukemia” (J Med Chem, 2021).
The source made the active and inactive calls. The rule behind the calls is not given here.

How the values were obtained:
[1] = Terminal half life in ICR mouse at 15 mg/kg, ip administered as single dose measured upto 8 hrs by LC-MS/MS analysis; assay type: ADME, organism-based; settings: in vivo
Method in brief: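 Male ICR mice (30 g) received a single 15 mg/kg i.p. bolus in corn oil. Orbital blood went into K3EDTA tubes at 0.08–8 h, three animals per time point (composite profile). Plasma was protein-precipitated with acetonitrile and analysed by LC–MS/MS; non-compartmental analysis.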

[2] = Induction in caspase-mediated apoptosis in human NB-4 cells assessed as viable cells at 25 uM incubated for 24 hrs by Annexin V-FITC/propidium iodide staining based flow cytometry analysis (reference value: 96.6%); assay type: functional; settings: read-out: Activity
[3] = AUCinfinity in ICR mouse at 15 mg/kg, ip administered as single dose measured upto 8 hrs by LC-MS/MS analysis; assay type: ADME, organism-based; set-up: route intraperitoneal, dose 15 mg/kg, time <=8; settings: in vivo
Method in brief: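 Male ICR mice (30 g) given a single i.p. bolus of 15 mg/kg in corn oil. Blood taken by orbital collection into K3EDTA tubes at 0.08, 0.17, 0.5, 1, 2, 4 and 8 h, three animals per time point, giving a composite profile. Plasma proteins were precipitated with acetonitrile and analysed by LC-MS/MS. Parameters were derived by non-compartmental analysis.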

[4] = Induction in caspase-mediated apoptosis in human NB4-DR1 cells assessed as early apoptosis cells at 12.5 uM incubated for 24 hrs in presence of Z-VAD-FMK by Annexin V-FITC/propidium iodide staining based flow cytometry analysis (reference value: 0.875%); assay type: functional
[5] = Induction in caspase-mediated apoptosis in human NB4-DR1 cells assessed as early apoptotic cells at 100 uM incubated for 24 hrs by Annexin V-FITC/propidium iodide staining based flow cytometry analysis (reference value: 1.43%); assay type: functional
[6] = Induction in caspase-mediated apoptosis in human NB-4 cells assessed as necrotic cells at 12.5 uM incubated for 24 hrs by Annexin V-FITC/Propidium iodide staining based flow cytometry analysis (reference value: 0.352%); assay type: functional
NB-4 = assay: Effect on glycogen synthase phosphorylation in human NB-4 cells assessed as reduction in ratio of p-GS to GS measured after 24 hrs by Western blot analysis; assay type: functional, cell-based
Method in brief: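 NB4 and NB4-R1 cells were treated 24 h at several concentrations and lysed in RIPA. Equal protein was immunoblotted for phospho-glycogen synthase (Ser641), total GS and β-actin, with ECL detection. Band densities were quantified as the p-GS/GS ratio. n = 3, mean ± SEM.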

Raji = assay: Cytotoxicity against human Raji cells assessed as reduction in cell viability measured after 24 hrs by CCK-8 assay; assay type: functional, cell-based
Method in brief: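 Cells were grown in RPMI-1640 or high-glucose DMEM with 10% FBS at 37 °C, 5% CO2, and seeded at 3 × 10^4 cells/well. Exposure was 24 h across serial concentrations (0−1000 μM in the screen). […] Three independent experiments, mean ± SEM.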

[7] = Induction in caspase-mediated apoptosis in human NB-4 cells assessed as late apoptotic cells at 12.5 uM incubated for 24 hrs by Annexin V-FITC/propidium iodide staining based flow cytometry analysis (reference value: 1.06%); assay type: functional
[8] = Induction in caspase-mediated apoptosis in human NB-4 cells assessed as viable cells at 100 uM incubated for 24 hrs by Annexin V-FITC/propidium iodide staining based flow cytometry analysis (reference value: 96.6%); assay type: functional; settings: read-out: Activity

For C=CC(=O)N1C(=O)CC(c2ccc(F)cc2)Sc2ccccc21 (stereo not given), the “beta t1/2” value [1] was 14.2 h, the viability at 25 µM [2] was 36.4% and the AUC [3] was 10838.33 ng·h/mL. The Activity [4] was 0.773%, the Activity [5] was 4.16% and the Activity [6] was 6.13%. The Activity (NB-4) was “Active”, the IC50 (Raji) was 28.4 µM and the Activity [7] was 8.04%. The viability at 100 µM [8] was 5.94%.
